Screens deposited in PubChem BioAssay by Broad Institute.
FGF22 binding: binders of human FGF22 protein, primary screen, FGF22 synaptogenesis inhibitor project, biophysical, thermal shift, single point; Fibroblast growth factor 22 (Homo sapiens), Q9HCT0; recombinant FGF22 thermal shift, SYPRO orange fluorescence; percent of sucrose octasulfate shift, DMSO zero; activity (Tm shift, normalised), % at 9.99 µM; 340,000 compounds, 1.5% hits; AID 651658, 2012;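 active means mean Tm shift, scaled 0 neutral to 100 positive control, at about 1.3% or above, every replicate too, limit read from the data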
Target sequence (Q9HCT0 whole entry, looked up): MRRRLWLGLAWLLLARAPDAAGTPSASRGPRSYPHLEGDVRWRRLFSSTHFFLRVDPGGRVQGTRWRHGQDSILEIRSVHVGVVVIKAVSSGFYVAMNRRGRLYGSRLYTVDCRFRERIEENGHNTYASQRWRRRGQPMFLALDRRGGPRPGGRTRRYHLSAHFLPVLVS
PglD DTNB: C. jejuni PglD acetyltransferase inhibitors, primary screen, biochemical, DTNB colorimetric, single point; inhibition, % at 12.5 µM; purified PglD enzyme, DTNB colorimetric CoA detection; 360,000 compounds, 0.098% hits; UDP-N-acetylbacillosamine N-acetyltransferase PglD (Campylobacter jejuni); in the data active means inhibition above about 16%, passing the limit was not always enough
Vif inh: HIV Vif self-association inhibitors, primary screen, imaging, HEK293T, single point; HEK293T cells, Vif self-association by quenched fluorescence, 24 h; inhibition, % at 7.49 µM; 340,000 compounds, 0.35% hits; AID 602346, 2012; in the data active means inhibition above about 50%, passing the limit was not always enough
PGC1a acetyl inh: inhibitors of PGC1a acetylation signal, primary screen, cell-based, U2OS, AlphaScreen, inhibitor mode; AlphaScreen anti-acetyl-lysine; with virally co-expressed GCN5 acetyltransferase; inhibition, % at 15.6 µM; 350,000 compounds, 0.17% hits;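 active means every replicate shows inhibition of at least 40%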;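 further: 0% = neutral control wells and 100% = positive control wells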
rRNA inh HTS: reduced GFP signal of wild-type E. coli, primary screen, bacterial rRNA inhibitor project, GFP/RFP fluorescence, OD600, single point. GFP signal change (wild-type ribosome), % (no concentration beside the values). 350,000 compounds, 1.6% hits. E. coli WT GFP vs humanized-ribosome RFP mutants, 24 h; active compounds read low; DMSO median 0, no signal -100;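 active means significant combined selectivity score with lowered wild-type GFP, culture density cut under 30%, mutant RFP and density less affected; inactive means any of these conditions unmet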
Cneo AK release: Cryptococcus neoformans cell lysis inducers, primary screen, AK release luminescence, single concentration. C. neoformans lysis, adenylate kinase release luminescence, 4 h; normalised: neutral wells 0, clomiphene wells 100. lysis activity, % at 15 µM. 360,000 compounds, 0.2% hits. AID 651654, 2012;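 active means mean lysis activity across replicates of at least 80%, whatever share of replicates individually reach that level; inactive means mean lysis activity below 80%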
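Assay system: log-phase C. neoformans yeast / Quantity: yeast cell density of 5 × 10^6 cells/mL / Medium: fresh YPD growth medium / Compound: single dose / Timing: static 4 h at 37 °C with compound, 1 h detection / Measured by: adenylate kinase release luminescence / Read-out: lysis from increased AK signal / Benchmarks: Clomiphene as positive lysis control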
An asterisk follows results filed as active; ! = repeats disagree. Shown are actives, neighbours in structure and some others; about 2.9% of the full set was active somewhere.

How did CC(C)NC(=O)Nc1ccc2c(c1)C(=O)N([C@@H](C)CO)C[C@@H](C)[C@H](CN(C)C(=O)c1ccncc1)OCCCC[C@H](C)O2 do in these assays?
FGF22 binding: -1; PglD DTNB: -3; PGC1a acetyl inh: -1; rRNA inh HTS: 2; Cneo AK release: 115*

Results for C[C@H](NC(=O)Cc1cccc2ccccc12)C(=O)NCc1ccccc1 ?
FGF22 binding: -1; Vif inh: 1; rRNA inh HTS: -32*

Results for CCCC(=O)Nc1ccc2c(c1)OC[C@@H](C)N(Cc1ccccc1F)C[C@H](C)[C@H](OC)CN(C)C2=O ?
FGF22 binding: 0; PglD DTNB: -3; PGC1a acetyl inh: 4; rRNA inh HTS: -5; Cneo AK release: 0

Results for O=C(CSc1nnc(C2CC2)n1C1CC1)c1cccs1 ?
FGF22 binding: 0; PglD DTNB: 2; Vif inh: -7; rRNA inh HTS: 0; Cneo AK release: 0

Results for C/C(=N\NC(=O)c1ccc(F)cc1)c1cccc(NC(=O)c2cccc(F)c2)c1 ?
FGF22 binding: 0; PglD DTNB: 6; Vif inh: 0; rRNA inh HTS: 7; Cneo AK release: -2

What do the screens show for `C[C@@H]1CCCCO[C@@H](CN(C)CC2CCCCC2)[C@H](C)CN([C@@H](C)CO)C(=O)c2cc(NC(=O)c3ccncc3)ccc2O1`?
FGF22 binding: 0; PglD DTNB: -1; PGC1a acetyl inh: 2; rRNA inh HTS: -6; Cneo AK release: 4

Results for COc1cc(OC)c2c(c1)OC(=O)CC2c1ccc2c(c1)OCO2 (configuration not stated) ?
FGF22 binding: 0; PglD DTNB: -3; Vif inh: -3; PGC1a acetyl inh: -1; rRNA inh HTS: -28*; Cneo AK release: 0

Results for C[C@@H]1CN([C@H](C)CO)C(=O)c2cccc(NC(=O)C3CCOCC3)c2O[C@@H]1CN(C)S(=O)(=O)c1cccs1 ?
FGF22 binding: 0; PglD DTNB: 0; PGC1a acetyl inh: 1; rRNA inh HTS: -3; Cneo AK release: -2

What do the screens show for `C[C@@H]1CN([C@@H](C)CO)C(=O)c2cc(/C=C/c3ccccc3)cnc2O[C@@H]1CN(C)S(C)(=O)=O`?
FGF22 binding: 0; PglD DTNB: 3; PGC1a acetyl inh: 2; rRNA inh HTS: 2; Cneo AK release: 83*

How did Cc1cc2nc(N3C(=O)CNC3=S)sc2cc1C do in these assays?
FGF22 binding: 43*; PglD DTNB: -4; Vif inh: 18; PGC1a acetyl inh: 4; rRNA inh HTS: -2; Cneo AK release: -21

How did CCOC(=O)C1(CCOC)CCN(Cc2ccncc2)CC1 do in these assays?
FGF22 binding: 43*; Vif inh: 11; PGC1a acetyl inh: 2; rRNA inh HTS: 22

How did COc1ccc(OCC(=O)N2CCC(Cc3ccccc3)CC2)cc1 do in these assays?
FGF22 binding: 0; PglD DTNB: -2; Vif inh: 4; rRNA inh HTS: -3; Cneo AK release: -2

How did COc1ccc(NC(=O)N(C)C[C@H]2Oc3ccc(NS(=O)(=O)c4ccccc4)cc3C(=O)N([C@H](C)CO)C[C@H]2C)cc1 do in these assays?
FGF22 binding: 0; PglD DTNB: 1; PGC1a acetyl inh: 3; rRNA inh HTS: -7; Cneo AK release: 2

How did C=CCC(=O)OCCCCCCOc1ccc(C(=O)O)cc1 do in these assays?
PglD DTNB: 1; Vif inh: -5; PGC1a acetyl inh: 5; Cneo AK release: 0

Results for CSc1ccc(-c2nc(CN3CCCCC3c3cccnc3)c(C)o2)cc1 (configuration not stated) ?
FGF22 binding: 0; Vif inh: -12; PGC1a acetyl inh: 9; rRNA inh HTS: -21*

What do the screens show for `N#C[C@@H]1[C@H](c2ccc(C3=CCCCC3)cc2)[C@H](CO)N1C(=O)Nc1ccccc1F`?
FGF22 binding: 0; PglD DTNB: 1; PGC1a acetyl inh: -25; rRNA inh HTS: -3; Cneo AK release: 0

What do the screens show for `O=C(Nc1ccc2c(c1)OCO2)c1ccc([N+](=O)[O-])cc1[N+](=O)[O-]`?
FGF22 binding: 0; PglD DTNB: 7; Vif inh: -2; rRNA inh HTS: -19*; Cneo AK release: 3

How did Cc1ccccc1N1CCN(Cc2nc(Cc3ccccc3)no2)CC1 do in these assays?
Vif inh: -3; PGC1a acetyl inh: 1; rRNA inh HTS: -28*

Results for C[C@@H]1CN([C@@H](C)CO)C(=O)Cc2cc(NC(=O)NC3CCCCC3)ccc2O[C@H]1CN(C)S(=O)(=O)c1ccccc1 ?
FGF22 binding: 0; PglD DTNB: 0; PGC1a acetyl inh: 11; rRNA inh HTS: -1; Cneo AK release: 0

How did COC(=O)C1C2OC(C(Br)C2Br)C1C(=O)OC (configuration not stated) do in these assays?
FGF22 binding: 44*; Vif inh: -5; rRNA inh HTS: 11

Results for C[C@@H]1CN([C@H](C)CO)C(=O)Cc2cc(NC(=O)CCC(F)(F)F)ccc2O[C@H]1CN(C)Cc1ccc(C(=O)O)cc1 ?
FGF22 binding: 0; PglD DTNB: 3; PGC1a acetyl inh: 3; rRNA inh HTS: 3; Cneo AK release: 0

How did O=C(N[C@@H]1CC[C@@H](CCNS(=O)(=O)c2ccc(F)cc2)O[C@H]1CO)c1ccccn1 do in these assays?
FGF22 binding: 0; PglD DTNB: 4; PGC1a acetyl inh: 8; rRNA inh HTS: 3; Cneo AK release: -7

What do the screens show for `CO/N=C/C(C(C)=O)C(=O)Nc1ccc(Cl)cc1Cl` (configuration not stated)?
FGF22 binding: 43*; PglD DTNB: -8; Vif inh: 28; PGC1a acetyl inh: 5; rRNA inh HTS: 4; Cneo AK release: -1

How did O=C(NNC(=O)c1ccc([N+](=O)[O-])o1)c1ccccc1 do in these assays?
Vif inh: -4; PGC1a acetyl inh: 1
